Measurements: ChEMBL document CHEMBL4196188, “GEX1A, a Polyketide from Streptomyces chromofuscus, Corrects the Cellular Defects Associated with Niemann-Pick Type C1 in Human Fibroblasts” (J Nat Prod, 2018)
The source made the active and inactive calls. The rule behind the calls is not given here.

Assays:
[1] = biological target: Splicing factor 3B subunit 1 (Homo sapiens) (UniProt O75533); test: Binding affinity to SAP155 in human GM18407 cells harboring NPC1 R404Q/M1142T mutant assessed as restoration of cholesterol trafficking at 0.001 to 5 uM after 48 hrs by filipin-staining based fluorescence microscopic analysis; format: cell-based
[2] = biological target: Splicing factor 3B subunit 1 (Homo sapiens) (UniProt O75533); test: Binding affinity to SAP155 in human GM18453 cells harboring NPC1 mutant assessed as restoration of cholesterol trafficking at 50 nM after 48 hrs by filipin-staining based fluorescence microscopic analysis; format: cell-based
Summary of the method: (§1)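 GM18453 NPC1-mutant fibroblasts were exposed for 48 h to 1 nM–5 μM compound, with DMSO vehicle and SAHA (5 μM) positive control. Cells were fixed, stained with filipin for unesterified cholesterol, and imaged by automated fluorescence microscopy. Filipin area sum per cell count was taken from four images per condition across four independent replicates.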

[3] = Stability in mouse liver microsomes; format: ADME, microsome
[4] = Aqueous solubility of the compound in pH 7.4 buffer; format: physicochemical
[5] = Aqueous solubility of the compound in HBSS solution; format: physicochemical; conditions: buffer
[6] = Permeability in human Caco2 cells; format: ADME, cell-based; conditions: caco-2
[7] = Protein binding in human plasma; format: ADME, cell-free
[8] = biological target: Splicing factor 3B subunit 1 (Homo sapiens) (UniProt O75533); test: Binding affinity to SAP155 in human GM18453 cells harboring NPC1 mutant assessed as increase in 100 kDa NPC1 protein expression at 50 nM pretreated for 48 hrs followed by endoglycosidase H addition and measured after overnight incubation by Western blot analysis relative to control; format: cell-based
Summary of the method: (§2)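 GM18453 fibroblasts were exposed 48 h to 50 nM compound, SAHA 5 μM or DMSO 0.1%. 25 μg lysate was denatured 10 min at 65°C, digested with Endo H (1000 U) about 18 h at 37°C, then run on SDS-PAGE. Blots were probed with rabbit anti-NPC1. Isoforms were quantified by densitometry against DMSO control across four independent experiments.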

[9] = biological target: Splicing factor 3B subunit 1 (Homo sapiens) (UniProt O75533); test: Binding affinity to SAP155 in human GM18453 cells harboring NPC1 mutant assessed as increase in 180 kDa NPC1 protein expression at 50 nM pretreated for 48 hrs followed by PNGaseF addition and measured after overnight incubation by Western blot analysis; format: cell-based
Summary of the method: (§3)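 After 48 h exposure of GM18453 fibroblasts to 50 nM compound (controls SAHA 5 μM, DMSO 0.1%), 25 μg lysate with SDS, DTT and Tris-HCl pH 8 was digested with PNGase F (1000 U) about 18 h at 37°C. Samples were immunoblotted with rabbit anti-NPC1, and isoforms were quantified by densitometry over four independent experiments.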

[10] = biological target: Splicing factor 3B subunit 1 (Homo sapiens) (UniProt O75533); test: Binding affinity to SAP155 in human GM18453 cells harboring NPC1 mutant assessed as increase in 180 kDa NPC1 protein expression at 50 nM measured after 48 hrs by Western blot analysis; format: cell-based
Summary of the method: (§4)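 GM18453 fibroblasts were treated 48 h at 37°C, 5% CO2 with 50 nM compound, SAHA 5 μM or DMSO 0.1% v/v, then lysed in RIPA with protease inhibitors. 25–50 μg protein was run on 4–20% SDS-PAGE, blotted to PVDF and probed with rabbit polyclonal C-terminal anti-NPC1 (1:1000, overnight, 4°C). Detection used HRP anti-rabbit and ECL film.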

[11] = biological target: Splicing factor 3B subunit 1 (Homo sapiens) (UniProt O75533); test: Binding affinity to SAP155 in human GM18453 cells harboring NPC1 mutant assessed as increase in 250 kDa NPC1 protein expression at 50 nM pretreated for 48 hrs followed by endoglycosidase H addition and measured after overnight incubation by Western blot analysis; format: cell-based; summary of the method: as §2
[12] = Cytotoxicity against human GM18453 cells harboring NPC1 mutant assessed as effect on cell shape at 5 uM; format: cell-based; summary of the method: as §1
[13] = Cytotoxicity against human GM18453 cells harboring NPC1 mutant assessed as effect on nuclei shape at 5 uM; format: cell-based; summary of the method: as §1
[14] = Mean residence time in ICR mouse at 2 mg/kg by LC-MS/MS analysis; format: ADME, organism-based; conditions: in vivo
[15] = Stability in human liver microsomes; format: ADME, microsome
[16] = biological target: Splicing factor 3B subunit 1 (Homo sapiens) (UniProt O75533); test: Binding affinity to SAP155 in human GM18453 cells harboring NPC1 mutant assessed as increase in 120 kDa NPC1 protein expression at 50 nM pretreated for 48 hrs followed by PNGaseF addition and measured after overnight incubation by Western blot analysis; format: cell-based; summary of the method: as §3
[17] = biological target: Splicing factor 3B subunit 1 (Homo sapiens) (UniProt O75533); test: Binding affinity to SAP155 in human GM18453 cells harboring NPC1 mutant assessed as increase in 180 kDa NPC1 protein expression at 50 nM pretreated for 48 hrs followed by endoglycosidase H addition and measured after overnight incubation by Western blot analysis; format: cell-based; summary of the method: as §2
[18] = biological target: Splicing factor 3B subunit 1 (Homo sapiens) (UniProt O75533); test: Binding affinity to SAP155 in human GM18453 cells harboring NPC1 mutant assessed as increase in 100 kDa NPC1 protein expression at 50 nM measured after 48 hrs by Western blot analysis; format: cell-based; summary of the method: as §4
[19] = Protein binding in mouse plasma; format: ADME, cell-free
[20] = biological target: Splicing factor 3B subunit 1 (Homo sapiens) (UniProt O75533); test: Binding affinity to SAP155 in human GM18453 cells harboring NPC1 mutant assessed as increase in 120 kDa NPC1 protein expression at 50 nM measured after 48 hrs by Western blot analysis; format: cell-based; summary of the method: as §4

Splicing factor 3B subunit 1 (Homo sapiens), sequence (O75533 whole entry, canonical isoform): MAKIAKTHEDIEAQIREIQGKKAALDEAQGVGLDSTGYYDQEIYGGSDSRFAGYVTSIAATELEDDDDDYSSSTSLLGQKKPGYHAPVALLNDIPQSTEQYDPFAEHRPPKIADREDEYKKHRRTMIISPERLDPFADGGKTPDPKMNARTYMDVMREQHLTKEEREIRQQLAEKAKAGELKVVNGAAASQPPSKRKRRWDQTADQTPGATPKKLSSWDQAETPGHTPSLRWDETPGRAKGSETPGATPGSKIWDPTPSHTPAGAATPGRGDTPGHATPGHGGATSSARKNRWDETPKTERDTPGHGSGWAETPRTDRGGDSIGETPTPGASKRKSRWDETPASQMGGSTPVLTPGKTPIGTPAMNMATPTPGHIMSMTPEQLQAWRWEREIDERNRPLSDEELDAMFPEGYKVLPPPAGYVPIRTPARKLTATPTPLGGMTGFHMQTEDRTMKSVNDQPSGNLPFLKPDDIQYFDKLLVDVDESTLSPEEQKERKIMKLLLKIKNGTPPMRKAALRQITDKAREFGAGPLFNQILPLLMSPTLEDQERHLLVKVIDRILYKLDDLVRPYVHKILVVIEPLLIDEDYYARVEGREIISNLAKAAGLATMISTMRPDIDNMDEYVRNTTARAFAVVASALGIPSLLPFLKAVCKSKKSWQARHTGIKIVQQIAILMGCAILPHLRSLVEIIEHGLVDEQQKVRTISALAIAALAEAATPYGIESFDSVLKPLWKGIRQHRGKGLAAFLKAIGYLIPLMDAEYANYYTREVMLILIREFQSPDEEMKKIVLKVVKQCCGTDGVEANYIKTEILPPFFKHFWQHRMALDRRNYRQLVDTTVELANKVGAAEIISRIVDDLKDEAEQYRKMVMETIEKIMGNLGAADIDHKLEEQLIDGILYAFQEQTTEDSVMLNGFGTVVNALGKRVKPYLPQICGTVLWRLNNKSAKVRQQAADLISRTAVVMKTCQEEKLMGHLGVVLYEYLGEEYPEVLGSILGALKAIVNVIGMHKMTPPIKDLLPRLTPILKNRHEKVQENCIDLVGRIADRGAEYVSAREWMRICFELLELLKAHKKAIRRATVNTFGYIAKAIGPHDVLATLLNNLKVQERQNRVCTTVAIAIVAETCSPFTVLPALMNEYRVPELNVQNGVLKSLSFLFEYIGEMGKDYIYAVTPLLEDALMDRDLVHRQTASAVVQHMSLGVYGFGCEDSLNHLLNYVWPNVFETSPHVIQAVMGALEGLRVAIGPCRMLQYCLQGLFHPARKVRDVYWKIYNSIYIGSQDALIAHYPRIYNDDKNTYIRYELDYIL

## COC(=O)C[C@H]1CC[C@H](C)[C@@H](/C(C)=C/C=C/[C@@H](C)C[C@@]2(C)O[C@@H]2[C@H](C)[C@@H](OC)[C@@H](C)O)O1
[1]
  Activity: inactive
[2]
  Activity: Active

## CO[C@H]([C@@H](C)[C@H]1O[C@]1(C)C[C@H](C)/C=C/C=C(\C)[C@H]1O[C@@H](CC(=O)O)CC[C@@H]1C)[C@@H](C)O
[3]
  Stability: Stable
[4]
  solubility: Soluble
[1]
  Activity: inactive
[5]
  solubility: Soluble
[6]
  permeability: Permeable
[2]
  Activity: Active
[7]
  PB: Active
[8]
  fold change (FC): 1.5
[9]
  Activity: inactive
[10]
  Activity: Active
[11]
  Activity: inactive
[12]
  Activity: Toxic
[13]
  Activity: Toxic
[14]
  MRT: 4.53 h
[15]
  Stability: Stable
[16]
  Activity: Active
[17]
  Activity: inactive
[18]
  Activity: Active
[19]
  PB: Active
[20]
  Activity: Active

## COC(=O)C[C@H]1CC[C@H](C)[C@@H](/C(C)=C/C=C/[C@@H](C)C[C@@]2(C)O[C@@H]2[C@H](C)[C@@H](OC)C(C)=O)O1
[1]
  Activity: inactive
[2]
  Activity: Active

## COC(=O)C[C@H]1CC[C@H](C)[C@@H](/C(C)=C/C=C/[C@@H](C)C[C@@]2(C)O[C@@H]2[C@H](C)[C@@H](OC)[C@@H](C)OC(C)=O)O1
[1]
  Activity: inactive
[2]
  Activity: Active
